This passage reports IC50 and Ratio IC50 results from ChEMBL document CHEMBL4359882, “Synthesis, molecular docking, and QSAR study of bis-sulfonamide derivatives as potential aromatase inhibitors” (Bioorg Med Chem, 2019).

Each structure is given as a SMILES string. Bounds are passed on as bounds.

One assay has as its target T1, Aromatase (Homo sapiens, UniProt P11511).
T1 sequence (P11511 whole entry): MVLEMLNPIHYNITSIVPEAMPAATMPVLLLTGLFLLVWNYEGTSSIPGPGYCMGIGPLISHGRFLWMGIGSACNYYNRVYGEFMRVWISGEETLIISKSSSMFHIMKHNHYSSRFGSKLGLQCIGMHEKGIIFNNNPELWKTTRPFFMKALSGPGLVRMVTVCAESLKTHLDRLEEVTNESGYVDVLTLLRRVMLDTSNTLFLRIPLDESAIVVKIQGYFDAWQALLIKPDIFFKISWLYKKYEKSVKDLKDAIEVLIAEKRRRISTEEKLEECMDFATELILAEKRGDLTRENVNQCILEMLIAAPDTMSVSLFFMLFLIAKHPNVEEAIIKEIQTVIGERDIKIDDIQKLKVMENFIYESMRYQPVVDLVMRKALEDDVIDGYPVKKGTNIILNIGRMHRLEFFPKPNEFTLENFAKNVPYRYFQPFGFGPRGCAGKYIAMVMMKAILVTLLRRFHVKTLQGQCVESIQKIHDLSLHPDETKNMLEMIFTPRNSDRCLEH
As to the kind of experiment: Inhibition of recombinant human aromatase expressed in baculovirus infected insect cells using O-benzyl fluorescein benzyl ester as substrate in presence of NADPH generating system by fluorescence based analysis.

A further assay relates to T47D. In words: Cytotoxicity against human T47D cells assessed as reduction in cell growth measured after 48 hrs by MTT assay. Format: functional, cell-based. The gist of the method:
(§1)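 T47-D cells kept in RPMI-1640 with 2 mM L-glutamine, insulin, 4.5 g/L glucose and 10% FBS. MRC-5 cells kept in DMEM with 10% FBS. Cells seeded at 10,000-20,000 per well and preincubated 24 h at 37 °C in 5% CO2. Serial dilutions added, then incubated 48 h. MTT for 2-4 h, formazan dissolved in DMSO, read at 550/650 nm. IC50 is the concentration giving 50% growth inhibition.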

For another assay, the system named is MRC5. As to the kind of experiment: Cytotoxicity against human MRC5 cells assessed as reduction in cell growth measured after 48 hrs by MTT assay. The settings on record: MRC5, 48 h. Format: cell-based. The gist of the method:
as §1
(Tetrazolium assays rely on reduction of a dye to a coloured formazan, in cell work by metabolically active cells.)

The species named for the next assay is Homo sapiens. In words: Selectivity index, ratio of IC50 for human MRC5 cells by MTT assay to IC50 for human recombinant aromatase expressed in baculovirus infected insect cells.
Setting [1] is: Homo sapiens, T47D, 48 h, read-out: IC50.

For orientation: IC50 means the concentration needed to halve the response being measured.

For `O=S(=O)(NCc1cccc(CNS(=O)(=O)c2ccc(C(F)(F)F)cc2)c1)c1ccc(C(F)(F)F)cc1`, the IC50 stood at 430 nM at Aromatase, 75.4 µM in the assay with T47D (setting [1]) and 74.6 µM in the assay on MRC5. Also, the Ratio IC50 in the assay filed under Homo sapiens worked out at 173.
Consider `Cc1cc(C)c(C)c(S(=O)(=O)NCc2cccc(CNS(=O)(=O)c3c(C)c(C)cc(C)c3C)c2)c1C`, for which the half-maximal inhibitory concentration (IC50) at Aromatase turned out to be 3200 nM; in the assay on T47D (setting [1]), 30.9 µM; with MRC5 it was 80.9 µM. The Ratio IC50 in the assay listed under Homo sapiens was found to be 25.3.
As to `COc1cccc2c1C(=O)c1c(O)c3c(c(O)c1C2=O)C[C@@](O)(C(=O)CO)C[C@@H]3O[C@H]1C[C@H](N)[C@H](O)[C@H](C)O1` [DOXORUBICIN], the results for the 50% inhibitory concentration (IC50) in the assay with T47D (setting [1]) and with MRC5 were 0.88 µM and 2.19 µM, respectively.
Turning to `N#Cc1ccc(S(=O)(=O)NCc2ccc(CNS(=O)(=O)c3ccc(C#N)cc3)cc2)cc1`, the IC50 on Aromatase is 660 nM; in the assay with T47D (setting [1]), more than 50 µg/mL; in the assay with MRC5 it was 92.8 µM. Further, the Ratio IC50 in the assay filed under Homo sapiens worked out at 141.
As to `O=S(=O)(NCc1cccc(CNS(=O)(=O)c2ccc(Cl)cc2)c1)c1ccc(Cl)cc1`, the IC50 on Aromatase was 50 nM; in the assay on T47D (setting [1]), 37.5 µM; in the assay with MRC5 it was 68.5 µM. Also, the Ratio IC50 in the assay listed under Homo sapiens was 1370.
The like results for `O=[N+]([O-])c1cccc(S(=O)(=O)NCc2cccc(CNS(=O)(=O)c3cccc([N+](=O)[O-])c3)c2)c1` were, in that order, 2750 nM, more than 50 µg/mL, more than 50 µg/mL and more than 35.9.
For `COc1ccc(S(=O)(=O)NCc2cccc(CNS(=O)(=O)c3ccc(OC)cc3)c2)cc1`, in that order: 11600 nM, 75.3 µM, more than 50 µg/mL and more than 9.04.
With `S=C(NCc1cccc(CNC(=S)Nc2ccc(Cl)cc2)c1)Nc1ccc(Cl)cc1`, the IC50 at Aromatase came out at 5500 nM.
Regarding `O=[N+]([O-])c1ccc(NC(=S)NCc2cccc(CNC(=S)Nc3ccc([N+](=O)[O-])cc3)c2)cc1`, at Aromatase, the IC50 was 800 nM.
`O=[N+]([O-])c1ccccc1S(=O)(=O)NCc1cccc(CNS(=O)(=O)c2ccccc2[N+](=O)[O-])c1`: the results for the IC50 on Aromatase, in the assay with T47D (setting [1]) and in the assay on MRC5 were 3670 nM, 75.4 µM and more than 50 µg/mL, respectively. Moreover, the Ratio IC50 in the assay filed under Homo sapiens is more than 26.9.
On to `O=S(=O)(NCc1cccc(CNS(=O)(=O)c2ccc3ccccc3c2)c1)c1ccc2ccccc2c1`, for which the IC50 at Aromatase is 210 nM; in the assay on T47D (setting [1]) it was more than 50 µg/mL; with MRC5 it was more than 50 µg/mL. The Ratio IC50 in the assay listed under Homo sapiens is more than 461.
Take `O=S(=O)(NCc1cccc(CNS(=O)(=O)c2ccc(Br)cc2)c1)c1ccc(Br)cc1`: the IC50 at Aromatase is 60 nM; in the assay on T47D (t47d) it was “Nd(Insoluble)”; with MRC5 it was more than 50 µg/mL. Besides, the Ratio IC50 in the assay filed under Homo sapiens was more than 1450.
Take `O=S(=O)(NCc1cccc(CNS(=O)(=O)c2ccc(F)cc2)c1)c1ccc(F)cc1`: the half-maximal inhibitory concentration (IC50) on Aromatase was 2190 nM; in the assay with T47D (t47d), “Nd(Insoluble)”; in the assay on MRC5, more than 50 µg/mL. Besides, the Ratio IC50 in the assay filed under Homo sapiens is more than 50.5.
Turning to `O=[N+]([O-])c1ccc(S(=O)(=O)NCc2cccc(CNS(=O)(=O)c3ccc([N+](=O)[O-])cc3)c2)cc1`, the IC50 is 370 nM on Aromatase, 39.3 µM in the assay on T47D (setting [1]) and more than 50 µg/mL in the assay with MRC5. Besides, the Ratio IC50 in the assay listed under Homo sapiens is more than 267.
Turning to `CC(=O)c1ccc(S(=O)(=O)NCc2cccc(CNS(=O)(=O)c3ccc(C(C)=O)cc3)c2)cc1`, the IC50 is 280 nM at Aromatase, more than 50 µg/mL with T47D (setting [1]) and more than 50 µg/mL in the assay with MRC5. Also, the Ratio IC50 in the assay filed under Homo sapiens is more than 357.
With `Cc1ccc(S(=O)(=O)NCc2cccc(CNS(=O)(=O)c3ccc(C)cc3)c2)cc1`, the IC50 is 130 nM at Aromatase, 43.9 µM with T47D (setting [1]) and more than 50 µg/mL in the assay on MRC5. In the assay listed under Homo sapiens, the Ratio IC50 is more than 865.
In the case of `O=S(=O)(Nc1cccc(NS(=O)(=O)c2ccc(Cl)cc2)c1)c1ccc(Cl)cc1`, the IC50 on Aromatase came to 780 nM; in the assay with T47D (setting [1]), 87.2 µM; in the assay with MRC5 it was 63.1 µM. In addition, in the assay listed under Homo sapiens, the Ratio IC50 stood at 80.9.
For `N#Cc1ccc(S(=O)(=O)NCc2cccc(CNS(=O)(=O)c3ccc(C#N)cc3)c2)cc1`, the IC50 on Aromatase is 160 nM; with T47D (setting [1]), 69.3 µM; with MRC5 it was more than 50 µg/mL. Moreover, the Ratio IC50 in the assay filed under Homo sapiens was more than 670.
As to `Nc1cccc(S(=O)(=O)NCc2cccc(CNS(=O)(=O)c3cccc(N)c3)c2)c1`, the IC50 on Aromatase is 3300 nM; with T47D (setting [1]) it was 90.6 µM; in the assay with MRC5 it was more than 50 µg/mL. Besides, the Ratio IC50 in the assay filed under Homo sapiens is more than 33.9.
For `COc1ccc(S(=O)(=O)Nc2cccc(NS(=O)(=O)c3ccc(OC)cc3)c2)cc1`, in that order: 530 nM, more than 50 µg/mL, more than 50 µg/mL and more than 210.
With `Cc1cc(C)c(C)c(S(=O)(=O)NCc2ccc(CNS(=O)(=O)c3c(C)c(C)cc(C)c3C)cc2)c1C`, the IC50 on Aromatase was more than 12500 nM; in the assay with T47D (setting [1]), more than 50 µg/mL; in the assay with MRC5 it was 16.3 µM.
